Source: article PMC11252475 (Acta Pharmaceutica Sinica. B, 2024)

Legend:
[1] = molecular target: NaV1.5 (Homo sapiens, UniProt Q14524); assay: Cell membrane chromatography; assay type: binding; conditions: capacity factor k′; reflects potential cardiac toxicity; k′ < 0 labeled as 0
[2] = system: rats; assay: Cutaneous trunci pinprick model; assay type: in vivo, rat; conditions: 62.3 mmol/L, subcutaneous
Procedure, shortened: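 Male SD rats under 1%–3% isoflurane had about 6 cm × 6 cm of back shaved, swabbed with alcohol and split into four areas. Test compound (62.3 mmol/L) was given by s.c. infiltration. Pinprick scored 1 for no response and 0 for response. Duration ran from onset to expiration, expressed as mean-score MPE. Effective block was ≥50% MPE; complete block was 100% MPE.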

[3] = system: rats; assay: Sciatic nerve block model; assay type: in vivo, rat; conditions: 62.3 mmol/L near sciatic nerve
Procedure, shortened: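 Test compound (62.3 mmol/L) was injected near the sciatic nerve. Hind limbs were tested every 30 min until back to pre-test baseline. Sensory: paw withdrawal latency on a 55 °C hotplate, timed by stopwatch. Motor: extensor postural thrust in grams on a digital balance. Recovery was 50% of baseline.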

[4] = system: rats; assay: CFA-induced chronic plantar inflammatory pain model; assay type: in vivo, rat; conditions: 62.3 mmol/L, 0.2 mL subcutaneous at swollen foot
Procedure, shortened: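 Male SD rats (6–8 weeks, 250–300 g) under 1%–3% isoflurane had CFA injected into the right foot. Test compound (62.3 mmol/L, 0.2 mL) or equal-volume saline was given s.c. at the swollen site. Electronic von Frey stimulation to the side of the foot every 10 min after onset. Anesthesia failed when the value fell to half the limb-weight-to-baseline difference or below.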

[5] = system: rats; assay: Plantar incisional pain model; assay type: in vivo, rat; conditions: 0.2 mL near incision
Procedure, shortened: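 Rats with a plantar incision received test compound or saline, 0.2 mL, near the incision. Local anesthesia was assessed by von Frey stimulation of the lateral sole.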

[6] = system: NaV currents in rat dorsal root ganglion (DRG) neurons; assay: Whole-cell patch clamp, sodium current in DRG neurons; assay type: cell-based
Procedure, shortened: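 Male rat DRG neurons (180–200 g donors) were dissociated with collagenase IV (2 mg/mL) then trypsin (10 mg/mL) for 30 min, plated on poly-L-lysine and grown in Neurobasal with FBS and B27. Whole-cell voltage clamp used 3–4 MΩ electrodes. I/V steps ran from −90 to +40 mV in 10 mV increments, 50 ms each.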

[7] = system: NaV currents in rat trigeminal neuron (TG) neurons; assay: Whole-cell patch clamp, sodium current in TG neurons; assay type: cell-based
[8] = Systemic toxicity, intravenous; conditions: ICR, mouse, in vivo
[9] = Systemic toxicity, subcutaneous injection; assay type: in vivo, rat; conditions: Sprague-Dawley, rat, in vivo, sc
[10] = system: SD rats; assay: Systemic toxicity, subcutaneous injection; assay type: in vivo, rat; conditions: TI = LD50/ED50, s.c.
[11] = molecular target: hERG channel (Homo sapiens, UniProt Q12809); assay: hERG potassium current inhibition; assay type: cell-based
Chain of hERG channel (Q12809 whole entry): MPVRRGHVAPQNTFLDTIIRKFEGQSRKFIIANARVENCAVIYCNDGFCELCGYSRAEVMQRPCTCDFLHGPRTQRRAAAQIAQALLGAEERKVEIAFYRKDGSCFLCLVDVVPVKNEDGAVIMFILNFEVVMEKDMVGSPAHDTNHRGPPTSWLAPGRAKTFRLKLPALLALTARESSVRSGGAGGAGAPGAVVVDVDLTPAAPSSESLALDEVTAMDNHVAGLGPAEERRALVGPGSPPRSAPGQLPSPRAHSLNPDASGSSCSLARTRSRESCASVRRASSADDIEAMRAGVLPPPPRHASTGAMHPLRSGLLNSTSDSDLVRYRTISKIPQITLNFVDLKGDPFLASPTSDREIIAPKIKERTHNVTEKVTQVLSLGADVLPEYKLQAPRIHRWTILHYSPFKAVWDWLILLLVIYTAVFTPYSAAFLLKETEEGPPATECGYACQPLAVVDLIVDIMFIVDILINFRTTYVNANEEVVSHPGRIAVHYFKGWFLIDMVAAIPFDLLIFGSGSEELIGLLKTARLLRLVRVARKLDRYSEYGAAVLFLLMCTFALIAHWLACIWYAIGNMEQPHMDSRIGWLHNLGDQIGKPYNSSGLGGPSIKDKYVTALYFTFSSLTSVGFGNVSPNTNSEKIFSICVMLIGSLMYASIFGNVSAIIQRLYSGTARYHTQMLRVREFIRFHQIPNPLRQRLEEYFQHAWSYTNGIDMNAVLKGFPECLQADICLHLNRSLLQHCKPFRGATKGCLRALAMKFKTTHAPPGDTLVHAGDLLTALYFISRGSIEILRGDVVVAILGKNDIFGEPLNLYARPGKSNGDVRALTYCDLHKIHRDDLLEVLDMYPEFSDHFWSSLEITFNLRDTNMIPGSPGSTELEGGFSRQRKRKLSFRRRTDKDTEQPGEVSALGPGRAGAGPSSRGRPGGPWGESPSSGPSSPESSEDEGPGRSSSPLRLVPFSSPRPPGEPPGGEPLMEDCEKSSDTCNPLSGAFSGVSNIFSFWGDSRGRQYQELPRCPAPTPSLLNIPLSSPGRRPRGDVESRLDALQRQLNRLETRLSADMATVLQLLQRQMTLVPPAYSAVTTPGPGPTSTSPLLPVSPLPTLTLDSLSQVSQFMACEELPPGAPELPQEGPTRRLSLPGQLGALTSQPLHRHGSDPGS

[12] = in vitro; assay type: in vitro ADME; conditions: rat, microsomes, pH 7.4
[13] = in vitro; assay type: in vitro ADME; conditions: human, microsomes, pH 7.4
[14] = Pharmacokinetics after subcutaneous injection; assay type: in vivo; conditions: male, Sprague-Dawley, rat, plasma, sc, 62.3 mmol/L
[15] = system: rats; assay: Dental pulp injury pain model; assay type: in vivo, rat; conditions: compared with AT
Procedure, shortened: (§1)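 Oral pain models in rats under 1%–3% isoflurane, with test compound given as local anesthetic. Food intake and body-weight change were measured on a precision balance over 24 h. Facial grooming was video-recorded for 1 h after dosing.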

[16] = system: rats; assay: Gingival incision pain model; assay type: in vivo, rat
Procedure, shortened: as §1

[17] = system: rats; assay: Tooth extraction pain model; assay type: in vivo, rat
Procedure, shortened: as §1

[18] = system: IL-1β, IL-6, TNFα; assay: LPS-induced inflammatory factor expression; assay type: cell-based, rat; conditions: LPS 24 h, DRG neurons and PC12 cells; similar to LD, stronger than AT
[19] = system: NLRP3 inflammasome; assay: NLRP3 inflammasome activation after LPS; assay type: cell-based, rat
Procedure, shortened: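 DRG neurons and NGF-differentiated PC12 cells, with LPS given before or together with test compound. ASC specks: 3% paraformaldehyde 15 min, 0.5% Triton X-100 15 min, 5% BSA 2 h, anti-ASC 1:200 overnight at 4 °C, secondary 1:500 1 h in the dark, DAPI, fluorescence microscopy. Western blot: PVDF, 5% milk 2 h, anti-NLRP3 and anti-caspase-1 1:1000 overnight at 4 °C.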

[20] = system: DRG neurons; assay: LPS-induced ROS production, cytoplasmic mtDNA release, 8-OHdG; assay type: cell-based, rat; conditions: PC12 cells
[21] = system: rats; assay: Local anesthetic toxicity, blood biochemistry and organ pathology; assay type: in vivo, rat
Procedure, shortened: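 Test compound was given in the rat sciatic nerve block model. Rats were killed at 7 and 14 days. Sciatic nerve and surrounding tissue were HE-stained and inflammatory cells counted in equal-sized areas (nerve:surrounding 1:1). Serum ALT, AST, LDH, α-HBDH, CREA and UREA were run on an automatic analyser. Heart, liver and kidney were HE-stained for pathology.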

Chain of NaV1.5 (Q14524 whole entry): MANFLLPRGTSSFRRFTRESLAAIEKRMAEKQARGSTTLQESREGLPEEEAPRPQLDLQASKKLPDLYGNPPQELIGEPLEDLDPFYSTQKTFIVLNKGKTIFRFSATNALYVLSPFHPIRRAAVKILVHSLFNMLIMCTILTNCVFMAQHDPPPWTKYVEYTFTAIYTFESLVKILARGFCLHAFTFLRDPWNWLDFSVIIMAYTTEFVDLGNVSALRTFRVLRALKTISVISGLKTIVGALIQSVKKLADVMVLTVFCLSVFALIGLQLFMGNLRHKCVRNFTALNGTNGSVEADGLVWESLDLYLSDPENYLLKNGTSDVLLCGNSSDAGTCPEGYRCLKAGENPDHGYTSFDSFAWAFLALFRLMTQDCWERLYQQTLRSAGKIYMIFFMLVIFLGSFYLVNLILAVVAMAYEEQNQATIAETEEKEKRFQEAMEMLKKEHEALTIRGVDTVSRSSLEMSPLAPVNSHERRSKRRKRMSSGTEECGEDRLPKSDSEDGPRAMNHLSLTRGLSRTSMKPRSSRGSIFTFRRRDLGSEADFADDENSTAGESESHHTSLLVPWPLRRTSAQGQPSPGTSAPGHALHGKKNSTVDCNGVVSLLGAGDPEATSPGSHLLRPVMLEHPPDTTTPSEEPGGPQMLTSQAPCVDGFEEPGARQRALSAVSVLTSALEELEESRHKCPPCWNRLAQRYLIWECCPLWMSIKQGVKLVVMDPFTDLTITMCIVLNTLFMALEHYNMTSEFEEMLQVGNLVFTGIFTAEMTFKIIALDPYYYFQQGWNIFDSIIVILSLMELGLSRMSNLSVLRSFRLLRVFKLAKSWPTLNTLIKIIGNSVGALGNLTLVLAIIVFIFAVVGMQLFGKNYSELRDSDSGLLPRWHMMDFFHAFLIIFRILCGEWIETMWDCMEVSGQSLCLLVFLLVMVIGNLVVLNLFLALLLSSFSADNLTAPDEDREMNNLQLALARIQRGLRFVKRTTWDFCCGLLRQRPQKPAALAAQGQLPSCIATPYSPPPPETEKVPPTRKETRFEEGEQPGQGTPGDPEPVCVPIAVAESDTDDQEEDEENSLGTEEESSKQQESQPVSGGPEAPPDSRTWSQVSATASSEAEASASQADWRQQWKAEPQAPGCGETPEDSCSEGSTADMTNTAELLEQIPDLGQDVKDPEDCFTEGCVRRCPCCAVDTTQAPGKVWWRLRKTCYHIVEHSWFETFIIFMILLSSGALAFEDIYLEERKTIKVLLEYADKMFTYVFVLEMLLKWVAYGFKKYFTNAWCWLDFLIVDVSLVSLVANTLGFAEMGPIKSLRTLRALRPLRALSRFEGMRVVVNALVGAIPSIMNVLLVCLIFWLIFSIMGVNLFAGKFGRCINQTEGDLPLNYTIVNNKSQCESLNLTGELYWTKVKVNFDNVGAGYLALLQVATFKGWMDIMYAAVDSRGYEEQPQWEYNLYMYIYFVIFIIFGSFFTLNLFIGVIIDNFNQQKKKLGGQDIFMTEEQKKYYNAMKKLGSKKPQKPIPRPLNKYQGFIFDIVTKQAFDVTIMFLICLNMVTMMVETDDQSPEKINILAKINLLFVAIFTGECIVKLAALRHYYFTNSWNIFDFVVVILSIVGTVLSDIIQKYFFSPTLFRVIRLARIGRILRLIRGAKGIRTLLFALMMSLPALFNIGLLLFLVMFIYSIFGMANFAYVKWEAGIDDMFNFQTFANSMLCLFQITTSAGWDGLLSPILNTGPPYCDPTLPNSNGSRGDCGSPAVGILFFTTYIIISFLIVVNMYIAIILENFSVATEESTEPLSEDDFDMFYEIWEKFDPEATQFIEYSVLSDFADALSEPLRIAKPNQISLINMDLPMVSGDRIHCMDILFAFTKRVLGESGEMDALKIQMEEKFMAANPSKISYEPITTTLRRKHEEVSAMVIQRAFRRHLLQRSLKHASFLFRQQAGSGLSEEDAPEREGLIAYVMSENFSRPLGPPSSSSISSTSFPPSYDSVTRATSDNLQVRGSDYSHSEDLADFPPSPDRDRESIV

CCCCN1CCN(C(C)C(=O)Nc2c(C)csc2C(=O)OC)CC1 (centres unmarked) [AT-17, Methyl 3-(2-(4-butylpiperazin-1-yl)propanamido)-4-methylthiophene-2-carboxylate]
k′ NaV1.5 [1]: 22.4 | subcutaneous infiltration duration [2]: 400 min | motor block duration ([3]; extensor postural thrust): 260 min | duration of effective sensory blockade ([3]; hotplate test): 200 min | duration of action (anesthesia) under CFA-induced chronic inflammation [4]: 83.3 min | anesthesia result in acute inflammation model through plantar incision [5]: improved results | IC50 ([6]; F-11 rat/mouse fusion cell line, DRG neuron, read-out: IC50 sodium current): 31.6 ± 2.07 µM | reduction in the peak current compared to AT (I‒V relationship) ([6]; rat DRG neurons): 36.35% | reduction in peak current compared to AT (I‒V relationship) [7]: 10.56% | LD50 [8]: 43.5 mg/kg | LD50 at 24 h [9]: 424 mg/kg | TI [10]: 149.17 | inhibition at 100 μM/L [11]: 38% | half-life [12]: 1.03 h | half-life [13]: 1.25 h | AUC(0-t) [14]: 5550 ng·h/mL | Tmax [14]: 1 h | half-life [14]: 0.823 h | weight loss and pain-related decreases in food intake [15]: more effective | face grooming frequency [16]: significantly lowered | recovery in body weight and food intake ([16]; compared with AT): more pronounced recovery | weight loss and food intake [17]: significantly mitigating | inflammatory factors (IL-1β, IL-6, TNFα) expression [18]: significantly inhibited | LPS-induced ASC speck formation ([19]; DRG neurons, PC12 cells): inhibits | NLRP3, ASC, and pro-Casp1 expression ([19]; LPS, acute and chronic conditions): modestly reduced | LPS-induced ROS production, cytoplasmic mtDNA release, and 8-OHdG levels [20]: reduced | ALT, AST, LDH, α-HBDH, CREA, UREA levels vs control group ([21]; rats, 7 days and 14 days post-administration): no marked differences | pathological assessment of heart, liver, and kidney vs control group ([21]; rats, local administration to the sciatic nerve): no significant pathological changes | number of inflammatory cells in tissues compared with AT ([21]; sciatic nerve block model, HE, ImageJ): significantly lower
